For assay [1], the system named is Botrytis cinerea. Kind of assay: Antifungal activity against Botrytis cinerea 98G1 assessed as drug level required for detectable inhibition of fungal growth after 24 hrs at 20 degC in darkness by microtiter plate method. In kind it is functional. The method in brief: (§1)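 B. cinerea 98G1 conidia (tomato leaf agar, near-UV induced sporulation, mesh-filtered) suspended at 10⁶ spores/mL in liquid Hagem, 100 μL per well over dried isolated enniatins or commercial enniatin mixture at 10, 25, 50, 75, 100 μg/mL. A620 read at inoculation and after 24 h at 20 ± 1 °C in darkness, plus stereomicroscope 4-rank scale; duplicate wells.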

In assay [2] the test system is Botrytis cinerea. The assay can be described thus: Antifungal activity against Botrytis cinerea 98G1 spore germination after 24 hrs at 20 degC in darkness by microtiter plate method. It counts as functional. The conditions noted are these: 98G1, 24 h. In a few lines: as §1

Converted amounts (≈) assume the structure as drawn.

On to `CC[C@H](C)[C@H]1C(=O)O[C@H](C(C)C)C(=O)N(C)[C@@H](C(C)C)C(=O)O[C@H](C(C)C)C(=O)N(C)[C@@H](C(C)C)C(=O)O[C@H](C(C)C)C(=O)N1C` [ENNIATIN B1], for which the Activity with Botrytis cinerea [1] was determined as 25 µg/mL. This compound also displayed an MIC with Botrytis cinerea [2] of 75 µg/mL (≈ 115 µM).
Taken in the same sequence, the figures for `CC(C)[C@H]1C(=O)O[C@H](C(C)C)C(=O)N(C)[C@@H](C(C)C)C(=O)O[C@H](C(C)C)C(=O)N(C)[C@@H](C(C)C)C(=O)O[C@H](C(C)C)C(=O)N1C` [ENNIATIN B] were 100 µg/mL and over 100 µg/mL.
Turning to `CC(C)[C@@H]1NC(=O)[C@@H](C(C)C)OC(=O)[C@H](C(C)C)N(C)C(=O)[C@@H](C(C)C)OC(=O)[C@H](C(C)C)N(C)C(=O)[C@@H](C(C)C)OC1=O` [ENNIATIN B2], the Activity in the assay with Botrytis cinerea [1] is over 100 µg/mL. For the same compound, the MIC in the assay on Botrytis cinerea [2] was over 100 µg/mL.
Taken in the same sequence, the figures for `CC(C)[C@H]1C(=O)O[C@H](C(C)C)C(=O)N(C)[C@@H](C)C(=O)O[C@H](C(C)C)C(=O)N(C)[C@@H](C(C)C)C(=O)O[C@H](C(C)C)C(=O)N1C` [ENNIATIN J1] were over 100 µg/mL and over 100 µg/mL.
Taken in the same sequence, the figures for `CC(C)C[C@H]1C(=O)O[C@H](C(C)C)C(=O)N(C)[C@@H](C(C)C)C(=O)O[C@H](C(C)C)C(=O)N(C)[C@@H](C(C)C)C(=O)O[C@H](C(C)C)C(=O)N1C` [ENNIATIN B4] were 50 µg/mL and over 100 µg/mL.
Consider `CC[C@H]1C(=O)O[C@H](C(C)C)C(=O)N(C)[C@@H](C(C)C)C(=O)O[C@H](C(C)C)C(=O)N(C)[C@@H](C(C)C)C(=O)O[C@H](C(C)C)C(=O)N1C` [ENNIATIN K1], for which, in the assay with Botrytis cinerea [1], the Activity was found to be 100 µg/mL. Moreover, the minimal inhibitory concentration (MIC) in the assay on Botrytis cinerea [2] is over 100 µg/mL.

A word on the MIC: it is the lowest concentration that inhibits growth of the organism. A lower MIC goes with a more susceptible organism.

The record behind these values is ChEMBL document CHEMBL1151207, “Enniatins of Fusarium sp. strain F31 and their inhibition of Botrytis cinerea spore germination” (2004).
